High-throughput results deposited in PubChem by several laboratories.
Hits are enriched below; roughly 1.8% of the tested compounds scored in any of these assays.
UBC9 SUMO inh: SUMOylation inhibition. P63279. hit rate 0.36% among 290,000. HTRF SUMOylation assay, SAE1/SAE2 + UBC9, in vitro. inhibition, % at 35 µM; in the data active = inhibition above about 50%, passing the limit was not always enough
HNF4A DNA FP: change in binding of human HNF4 alpha to DNA; activity change, % at 10 µM; P41235; HNF4a-FITC DNA binding, fluorescence polarization, 1 h; AID 1224865; hit rate 0.3% among 360,000; in the data active = activity change above about 30%, passing the limit was not always enough
Rpn11 inh: blocks the human proteasome subunit Rpn11. AID 588493. human 26S proteasome, Ub4-pepOG fluorescence polarization; 20S core pre-blocked with epoxomicin. calls only at 20 µM. O00487. hit rate 0.59% among 360,000;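 active = inhibition at 20 µM, scaled to each plate's controls, above about 33%, limit read from the data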
CSN inh: inhibitors of human CSN-mediated cullin deneddylation. Q92905. Purified CSN, SCF-Nedd8-OG deneddylation, fluorescence polarization. inhibition, % at 12.5 µM. hit rate 0.38% among 360,000;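 active = pattern-corrected inhibition above about 35%, with an unprinted fluorescence ratio check between 0.5 and 1.5, limit read from the data, passing the limit was not always enough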;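 note: 0% = enzyme with substrate and 100% = substrate without enzyme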
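Assay system: purified human Csn5 enzyme expressed in HEK293T cells; Input: 0.24 nM Csn5 enzyme, final concentration; Reagent: 10 nM SCFSkp2-Nedd8OG; Compound dosing: 12.5 µM single point; Times: reaction 90 min, room temperature; Technique: fluorescence polarization readout.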
SENP1 inh: blocks the human SENP1 SUMO protease catalytic domain | Q9P0U3 | recombinant SENP1 catalytic domain, CyPet-SUMO1-YPet FRET cleavage | inhibition, % at 10 µM | hit rate 0.21% among 360,000 | AID 624204;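 active = inhibition at least 30% at 10 µM, raw YFP signal under a set limit, fluorescence ratio 0.5 to 1.5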;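 note: 0% = enzyme with DMSO and 100% = no enzyme wells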
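System: Recombinant human SENP1 catalytic domain, His6-tagged | Incubation: Enzyme reaction for 50 min at room temperature, dark | Medium: Tris pH 8 with BME, BSA, NP40 and catalase | Also added: 25 nM SUMO1 FRET substrate | Compound: 10 µM single point, 0.5% DMSO | Measured by: FRET fluorescence in CFP and YFP emission channels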
TPT1 inhibitor: C. albicans TPT1 enzyme inhibition. recombinant caTPT1, FP RNA substrate dephosphorylation. inhibition, % at 5 µM. hit rate 0.81% among 300,000;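 active = inhibition above the mean of all tested compounds plus 3 SD, set per screening campaign, cut at about 24% in these data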;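 note: plate controls were DMSO alone for no effect and ferristatin control at 100 nM for full effect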
caTPT1 confirm: TPT1 (C. albicans) inhibition, confirmation | shares compounds with TPT1 inhibitor | hit rate 74% among 2,400 | recombinant caTPT1, fluorescence polarization, RNase T1 coupled | inhibition, % at 5 µM | AID 2149;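 active = inhibition above the primary screen limit, the mean inhibition of all tested compounds plus 3 SD, cut at about 25% in these data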
RNase T1 counter: RNase T1 inhibition in TPT1 counter-screen. shares compounds with TPT1 inhibitor. RNase T1 cleavage, fluorescence polarization, 1536-well. inhibition, % at 5 µM. hit rate 83% among 2,400. AID 2153;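 active = inhibition above the solvent-only control well mean plus 3 SD, limit set per screening run, cut at about 23% in these data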;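 note: plate controls were DMSO wells with enzyme for no effect and wells without RNase T1 for full effect; inhibitors block cleavage so intact labeled substrate keeps polarization high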
Rpn11 inh conf: Rpn11 inhibition confirmation, single concentration; AID 602318; purified human 26S proteasome, Ub4-pepOG fluorescence polarization; proteasome pretreated with epoxomicin; shares compounds with Rpn11 inh; hit rate 29% among 1,900; inhibition, % at 20 µM
MMP-2 counter: counter-screen for RPN11 inhibitors: inhibition of human MMP-2; shares compounds with Rpn11 inh; recombinant MMP-2, FRET peptide cleavage fluorescence; inhibition, % at 20 µM; hit rate 4% among 1,900; AID 602330;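 note: human MMP-2 activated beforehand with APMA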
Thrombin inh: counter-screen for RPN11 inhibitors: inhibition of bovine thrombin | shares compounds with Rpn11 inh | bovine thrombin cleavage of Ub4-pepOG, fluorescence polarization | inhibition, % at 20 µM | hit rate 13% among 1,900;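 active = mean inhibition at least 40% at 20 µM, or signal 3 deviations below plate average, so some actives read negative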;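 note: plate controls were thrombin with DMSO for no effect and buffer wells lacking thrombin for full effect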
Target sequence (P00735 whole entry, looked up): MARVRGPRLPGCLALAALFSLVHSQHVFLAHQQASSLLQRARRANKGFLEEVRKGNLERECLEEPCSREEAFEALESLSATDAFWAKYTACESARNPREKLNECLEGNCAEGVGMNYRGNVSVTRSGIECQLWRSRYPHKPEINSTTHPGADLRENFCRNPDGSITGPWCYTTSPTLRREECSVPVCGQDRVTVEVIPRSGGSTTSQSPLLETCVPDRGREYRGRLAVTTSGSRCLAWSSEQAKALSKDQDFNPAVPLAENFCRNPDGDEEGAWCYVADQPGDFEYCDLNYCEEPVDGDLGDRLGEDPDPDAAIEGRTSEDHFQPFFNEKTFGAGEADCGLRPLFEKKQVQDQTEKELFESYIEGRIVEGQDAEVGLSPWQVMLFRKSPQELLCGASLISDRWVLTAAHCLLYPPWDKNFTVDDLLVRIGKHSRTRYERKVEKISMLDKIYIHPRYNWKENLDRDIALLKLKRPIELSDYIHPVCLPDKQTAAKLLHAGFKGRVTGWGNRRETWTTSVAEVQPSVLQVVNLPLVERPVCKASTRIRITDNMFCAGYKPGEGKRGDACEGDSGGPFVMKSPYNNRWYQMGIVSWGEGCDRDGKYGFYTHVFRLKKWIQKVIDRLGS
An asterisk follows results filed as active; i = inactive; . = not tested or not shown; + = active, no number. Cut-off read from the data, not from the text of the source, unless noted: active = inhibition above about 40%; inactive = the rest.

SMILES	UBC9 SUMO inh	HNF4A DNA FP	Rpn11 inh	CSN inh	SENP1 inh	TPT1 inhibitor	caTPT1 confirm	RNase T1 counter	Rpn11 inh conf	MMP-2 counter	Thrombin inh
Cc1cc(C)nc(/N=C2\NC(=O)CC(C(=O)O)N2c2cccc(Cl)c2)n1 (stereo not given)	5	.	.	.	.	12	.	.	.	.	.
COc1ccc(N/C=C/C(=O)c2sc(-c3ccccc3)nc2C)cc1	-2	23	+	5	-14	71*	52*	65*	17	-15	-17
COc1cccc(C(=O)COc2ccc3c(C)c(Cc4ccccc4)c(=O)oc3c2C)c1	-2	.	.	.	.	1	.	.	.	.	.
OC(CNCc1ccccc1)Cn1ccc2ccccc21 (stereo not given)	1	0	i	-1	-20	-7	.	.	.	.	.
Cc1ccc(Cn2c(=N)n(CC(O)c3ccco3)c3ccccc32)cc1 (stereo not given)	6	3	i	19	-11	9	.	.	.	.	.
COc1cc2c(cc1NC(=O)c1cc(-c3ccncc3)nc3ccc(C)cc13)oc1ccccc12	2	10	i	4	-4	1	.	.	.	.	.
Cc1ccc(/C=c2/sc3nnc(-c4ccccc4Cl)n3c2=O)o1	-8	6	i	16	-19	9	.	.	.	.	.
CCc1ccc(C(C)NC(=O)c2ccc3c(c2)OCO3)cc1 (stereo not given)	6	-3	i	-1	0	2	.	.	.	.	.
CCN1C(=S)SC(=O)C1=C1C=C(C)N(Cc2ccco2)C(C)=C1	1	36	+	17	10	163*	126*	131*	2	4	34
Cc1cc(C(=O)O)ccc1-n1c(C)cc(C=C2C(=O)c3ccccc3C2=O)c1C	38	7	+	-2	-28	59*	51*	63*	15	-4	-2
N#Cc1c(SCC(=O)Nc2nncs2)sc2c(O)cc(=O)[nH]c12	45	-34	+	34	-17	76*	9	15	37	52*	9
COc1cc(/C=C/c2nc3ccccc3c(=O)[nH]2)cc(Br)c1O	31	35	+	38*	-26	50*	79*	78*	43*	-23	19
CN(CCNC(=O)c1ccc(/C=N/O)nc1)Cc1ccccc1	8	0	i	2	2	-2	.	.	.	.	.
COCCN=c1scc(-c2cc(OC)c(OC)c(OC)c2)n1/N=C/c1c(C)[nH]c2ccccc12	-23	31	+	12	36	44*	60*	71*	56*	23	27
O=C(N/N=C/c1sc(=O)n(-c2ccccc2)c1Cl)c1ccncc1	10	21	+	14	-4	32*	69*	81*	25	-26	12
O=C1CC(=O)N(Cc2ccco2)C(=S)N1	83*	-20	+	61*	-61	111*	21	31*	102*	82*	+
O=C1N=C(N2CCc3ccccc3C2)S/C1=C\c1cccc(O)c1	-20	-3	i	9	1	0	.	.	.	.	.
Cc1ccc(S(=O)(=O)N2[C@@H](c3ccc(C(C)(C)C)cc3)C(C(=O)O)=CC[C@H]2c2ccc(C(C)C)cc2)cc1	.	-39	i	30	1	.	.	.	.	.	.
CCCSc1nnc(NC(=O)c2sc3nc(-c4cccs4)ccc3c2N)s1	10	33	+	9	-18	66*	23	28*	61*	-32	14
COc1ccc(C)c2sc(=NC(=O)c3ccccc3)n(C)c12	3	5	i	-7	1	-3	.	.	.	.	.
COC(=O)c1ccc(CNC(=O)C(Cc2ccccc2)NC(=O)c2ccccc2)cc1 (stereo not given)	.	3	i	-5	2	.	.	.	.	.	.
O=C(NN1C(=O)/C(=C\c2ccc(O)c([N+](=O)[O-])c2)SC1=S)c1ccccc1Cl	0	28	+	23	33*	49*	53*	63*	70*	11	53*
CC(C)(C)NCc1ccc(OCc2cccs2)cc1	2	3	i	3	1	0	.	.	.	.	.
O=C(O)COc1ccccc1/C=C1\SC(=S)N(NC(=O)c2ccccc2O)C1=O	.	8	+	16	7	31*	31*	40*	58*	-9	54*
CC(/C=C1\SC(=S)N(CCC(=O)Nc2cccc(C(=O)O)c2)C1=O)=C\c1ccccc1	32	7	+	16	-6	25*	43*	56*	122*	-6	28
SMILES	UBC9 SUMO inh	HNF4A DNA FP	Rpn11 inh	CSN inh	SENP1 inh	TPT1 inhibitor	caTPT1 confirm	RNase T1 counter	Rpn11 inh conf	MMP-2 counter	Thrombin inh
COc1cccc(/C=C2\Oc3ccc(O)cc3C2=O)c1O	21	9	+	6	-27	49*	71*	79*	-6	-73	-13
N#C/C(=C\c1ccc(O)c(O)c1)C(=O)N1CCCC1	9	1	i	1	-41	1	.	.	.	.	.
CCCCNC(=O)C1c2ccccc2OCC(=O)N1CCCN1CCOCC1 (stereo not given)	.	-1	.	-5	2	.	.	.	.	.	.
O=C(N/N=C/c1sc(N2CCOCC2)nc1-c1ccccc1)c1cccc(S(=O)(=O)N2CCCC2)c1	23	43*	+	25	-36	35*	34*	43*	94*	12	69*
Cc1nnc(SCC(=O)NNC(=O)COc2ccc(Cl)cc2)s1	-11	-6	i	9	3	3	.	.	.	.	.
O=C(Oc1ccc(Cl)c2cccnc12)c1cccc([N+](=O)[O-])c1	11	1	i	-2	3	-1	.	.	.	.	.
CCOC(=O)c1c(NC(=O)c2ccco2)n(C2CCCCC2)c2nc3ccccc3nc12	97	16	+	10	-25	31*	28*	39*	28	10	21
CC(C)N1CCc2c(sc(NC(=O)c3cc(-c4cccs4)nc4ccccc34)c2C(N)=O)C1	-4	12	+	107*	-72	44*	14	22*	128*	2	56*
Nc1ccc(Cl)c[n+]1Cc1cccc2cccnc12	-17	1	i	-1	-1	1	.	.	.	.	.
